From ChEMBL document CHEMBL1142154, “High-level vancomycin-resistant Staphylococcus aureus isolates associated with a polymicrobial biofilm” (2007)
In brackets after ≈: the same amount, converted by molar mass.

Columns and labels:
Format in all cases: functional
[1] = system: Staphylococcus aureus; assay: Antibacterial activity against vancomycin-resistant Staphylococcus aureus isolate 595
Summary of the method: (§1)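 MICs by broth microdilution in cation-adjusted Mueller-Hinton broth, following CLSI guidelines. Test isolates were clinical VRE (E. faecium), MRSA and VRSA recovered from patient sites or from nephrostomy tube biofilm. Biofilm isolates were obtained by PBS lumen washes of tube segments, dilution in Butterfield buffer and plating on selective and blood agars at 35°C for 24 to 48 h.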

[2] = system: Staphylococcus aureus; assay: Antibacterial activity against methicillin-resistant Staphylococcus aureus isolate 5737; summary of the method: as §1
[3] = system: Staphylococcus aureus; assay: Antibacterial activity against methicillin-resistant Staphylococcus aureus isolate 5739; summary of the method: as §1
[4] = system: Staphylococcus aureus; assay: Antibacterial activity against methicillin-resistant Staphylococcus aureus isolate 2513; summary of the method: as §1
[5] = system: Staphylococcus aureus; assay: Antibacterial activity against methicillin-resistant Staphylococcus aureus isolate 2530; summary of the method: as §1
[6] = system: Staphylococcus aureus; assay: Antibacterial activity against vancomycin-resistant Staphylococcus aureus isolate 2514; summary of the method: as §1
[7] = system: Staphylococcus aureus; assay: Antibacterial activity against methicillin-resistant Staphylococcus aureus isolate 5735; summary of the method: as §1
[8] = system: Staphylococcus aureus; assay: Antibacterial activity against methicillin-resistant Staphylococcus aureus isolate 5736; summary of the method: as §1
[9] = system: Staphylococcus aureus; assay: Antibacterial activity against methicillin-resistant Staphylococcus aureus isolate 5733; summary of the method: as §1
[10] = system: Staphylococcus aureus; assay: Antibacterial activity against vancomycin-resistant Staphylococcus aureus isolate 5734; summary of the method: as §1
[11] = system: Enterococcus faecalis; assay: Antibacterial activity against Enterococcus faecalis isolate 5744
[12] = system: Enterococcus faecalis; assay: Antibacterial activity against Enterococcus faecalis isolate 5743
[13] = system: Enterococcus faecalis; assay: Antibacterial activity against Enterococcus faecalis isolate 5742
[14] = system: Enterococcus faecium; assay: Antibacterial activity against Enterococcus faecium isolate 2547; summary of the method: as §1
[15] = system: Enterococcus faecium; assay: Antibacterial activity against Enterococcus faecium isolate 5749
[16] = system: Enterococcus faecium; assay: Antibacterial activity against Enterococcus faecium isolate 5750
[17] = system: Enterococcus faecium; assay: Antibacterial activity against Enterococcus faecium isolate 5751
[18] = system: Enterococcus faecium; assay: Antibacterial activity against Enterococcus faecium isolate 5752; summary of the method: as §1
[19] = system: Enterococcus faecium; assay: Antibacterial activity against Enterococcus faecium isolate 5753
[20] = system: Enterococcus faecalis; assay: Antibacterial activity against Enterococcus faecalis isolate 5745
[21] = system: Enterococcus faecalis; assay: Antibacterial activity against Enterococcus faecalis isolate 5746

Row | Compound | MIC [1] [µg/mL] | MIC [2] [µg/mL] | MIC [3] [µg/mL] | MIC [4] [µg/mL] | MIC [5] [µg/mL] | MIC [6] [µg/mL] | MIC [7] [µg/mL] | MIC [8] [µg/mL] | MIC [9] [µg/mL] | MIC [10] [µg/mL] | MIC [11] [µg/mL] | MIC [12] [µg/mL] | MIC [13] [µg/mL] | MIC [14] [µg/mL] | MIC [15] [µg/mL] | MIC [16] [µg/mL] | MIC [17] [µg/mL] | MIC [19] [µg/mL] | MIC [20] [µg/mL] | MIC [21] [µg/mL] | other results
1 | CCC[C@@H]1C[C@@H](C(=O)N[C@@H]([C@H]2O[C@H](SC)[C@H](O)[C@@H](O)[C@H]2O)[C@H](C)Cl)N(C)C1 [CLINDAMYCIN] | > 8 | ≤ 0.12 | ≤ 0.12 | > 8 | ≤ 0.12 | > 8 | > 8 | > 8 | > 8 | > 8 |  |  |  |  |  |  |  |  |  |  | 
2 | CC[C@H]1OC(=O)[C@H](C)[C@@H](O[C@H]2C[C@@](C)(OC)[C@@H](O)[C@H](C)O2)[C@H](C)[C@@H](O[C@@H]2O[C@H](C)C[C@H](N(C)C)[C@H]2O)[C@](C)(O)C[C@@H](C)C(=O)[C@H](C)[C@@H](O)[C@]1(C)O [ERYTHROMYCIN] | > 8 | > 8 | > 8 | > 8 | > 8 | > 8 | > 8 | > 8 | > 8 | > 8 | > 8 | > 8 | > 8 | > 8 | > 8 | > 8 | > 8 | > 8 | > 8 | > 8 | MIC [18]: > 8 µg/mL
3 | CO[C@H]1/C=C/O[C@@]2(C)Oc3c(C)c(O)c4c(O)c(c(/C=N/N5CCN(C)CC5)c(O)c4c3C2=O)NC(=O)/C(C)=C\C=C\[C@H](C)[C@H](O)[C@@H](C)[C@@H](O)[C@@H](C)[C@H](OC(C)=O)[C@@H]1C [RIFAMPIN] |  |  |  |  |  |  |  |  |  |  | 0.5 (≈ 0.608 µM) | 1 (≈ 1.22 µM) | 1 (≈ 1.22 µM) | > 4 | > 4 | 4 (≈ 4.86 µM) | > 4 | > 4 | 1 (≈ 1.22 µM) | 2 (≈ 2.43 µM) | MIC [18]: > 4 µg/mL
4 | CN[C@H](CC(C)C)C(=O)N[C@H]1C(=O)N[C@@H](CC(N)=O)C(=O)N[C@H]2C(=O)N[C@H]3C(=O)N[C@H](C(=O)N[C@H](C(=O)O)c4cc(O)cc(O)c4-c4cc3ccc4O)[C@H](O)c3ccc(c(Cl)c3)Oc3cc2cc(c3O[C@@H]2O[C@H](CO)[C@@H](O)[C@H](O)[C@H]2O[C@H]2C[C@](C)(N)[C@H](O)[C@H](C)O2)Oc2ccc(cc2Cl)[C@H]1O [VANCOMYCIN] | 64 (≈ 44.2 µM) |  |  |  |  | 32 (≈ 22.1 µM) |  |  |  |  | 2 (≈ 1.38 µM) | 2 (≈ 1.38 µM) | 2 (≈ 1.38 µM) |  |  | 256 (≈ 177 µM) | 256 (≈ 177 µM) | 256 (≈ 177 µM) | 2 (≈ 1.38 µM) | 2 (≈ 1.38 µM) | 
5 | CN(C)[C@@H]1C(O)=C(C(N)=O)C(=O)[C@@]2(O)C(O)=C3C(=O)c4c(O)cccc4[C@@](C)(O)[C@H]3C[C@@H]12 [TETRACYCLINE] | > 16 | ≤ 0.5 | ≤ 0.5 | ≤ 0.5 | ≤ 0.5 | > 16 | 8 (≈ 18 µM) | 8 (≈ 18 µM) | 8 (≈ 18 µM) | 16 (≈ 36 µM) | > 16 | > 16 | > 16 | > 16 | > 16 | > 16 | > 16 | > 16 | > 16 | ≤ 0.5 | MIC [18]: > 16 µg/mL
6 | Cc1onc(-c2ccccc2)c1C(=O)N[C@@H]1C(=O)N2[C@@H]1SC(C)(C)[C@@H]2C(=O)O [OXACILLIN] | > 16 | > 16 | > 16 | > 16 | > 16 | > 16 | > 16 | > 16 | > 16 | > 16 |  |  |  |  |  |  |  |  |  |  | 
7 | O=C(N[C@H](CO)[C@H](O)c1ccc([N+](=O)[O-])cc1)C(Cl)Cl [CHLORAMPHENICOL] |  |  |  |  |  |  |  |  |  |  | 16 (≈ 49.5 µM) | 8 (≈ 24.8 µM) | 8 (≈ 24.8 µM) | 8 (≈ 24.8 µM) | 4 (≈ 12.4 µM) | 8 (≈ 24.8 µM) | ≤ 2 | 4 (≈ 12.4 µM) | 8 (≈ 24.8 µM) | 16 (≈ 49.5 µM) | MIC [18]: 8 µg/mL (≈ 24.8 µM)
8 | C[C@H]1COc2c(N3CCN(C)CC3)c(F)cc3c(=O)c(C(=O)O)cn1c23.C[C@H]1COc2c(N3CCN(C)CC3)c(F)cc3c(=O)c(C(=O)O)cn1c23.O [LEVOFLOXACIN] | 16 | 16 | 16 | 16 | 16 | 16 | 16 | 16 | 16 | 16 |  |  |  |  |  |  |  |  |  |  | 
9 | CN(C)c1ccc(O)c2c1C[C@H]1C[C@H]3[C@H](N(C)C)C(O)=C(C(N)=O)C(=O)[C@@]3(O)C(O)=C1C2=O [MINOCYCLINE] |  |  |  |  |  |  |  |  |  |  | 16 (≈ 35 µM) | 8 (≈ 17.5 µM) | 8 (≈ 17.5 µM) | 32 (≈ 69.9 µM) | 16 (≈ 35 µM) | 32 (≈ 69.9 µM) | 16 (≈ 35 µM) | 16 (≈ 35 µM) | 8 (≈ 17.5 µM) | 0.12 (≈ 0.262 µM) | MIC [18]: 32 µg/mL (≈ 69.9 µM)
10 | C[C@H]1c2cccc(O)c2C(=O)C2=C(O)[C@]3(O)C(=O)C(C(N)=O)=C(O)[C@@H](N(C)C)[C@@H]3[C@@H](O)[C@@H]21.O [DOXYCYCLINE] | 4 | 0.5 | ≤ 0.25 | ≤ 0.25 | ≤ 0.25 | 4 | 4 | 4 | 4 | 8 | 8 | 4 | 4 | 16 | 8 | 16 | 16 | 8 | 4 | ≤ 0.25 | MIC [18]: 16 µg/mL
11 | GENTAMICIN | 32 | > 64 | > 64 | < 4 | < 4 | 64 | 16 | > 64 | > 64 | > 64 |  |  |  |  |  |  |  |  |  |  | 
12 | CC1(C)S[C@@H]2[C@H](NC(=O)Cc3ccccc3)C(=O)N2[C@H]1C(=O)O [PENICILLIN G] |  |  |  |  |  |  |  |  |  |  | 2 (≈ 5.98 µM) | 2 (≈ 5.98 µM) | 2 (≈ 5.98 µM) | 128 (≈ 383 µM) | 128 (≈ 383 µM) | 256 (≈ 766 µM) | 256 (≈ 766 µM) | 256 (≈ 766 µM) | 2 (≈ 5.98 µM) | 2 (≈ 5.98 µM) | MIC [18]: 128 µg/mL (≈ 383 µM)
